From PubChem BioAssay
Most compounds without a hit are left out; they make up all but 1.4% or so of the library.
Arr AP2 block: inhibitors of human beta-arrestin and AP2 interaction; actives 0.31% (n = 340,000); FITC-arrestin peptide / GST-AP2 beads, flow cytometry; AP2 beta2 appendage carries R879A mutation; inhibition, % at 10 µM;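 active = inhibition above a set limit, near 3 SD of compounds lacking own fluorescence, cut at about 54% in these data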
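Assay system: GST-AP2 R879A bound to glutathione beads, E. coli-expressed; Medium: PBS with 0.05% Tween 20 and 0.1% BSA; Also added: fluorescein-tagged arrestin peptide at 50 nM final; Timing: 12 min plus 1 h, RT; Measured by: flow cytometry, FL1 (488/535 nm); Evaluation: percent drop in bead-associated FITC signal.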
CAL PDZ FP-1: CAL PDZ (human) peptide binding inhibition. Q9HD26. actives 0.92% (n = 300,000). inhibition, % at 24.9 µM. purified CAL PDZ, TMR-peptide fluorescence polarization, 1 h. AID 602252;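 active = mean inhibition of at least 30% with at least half of replicates also reaching 30%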
Tn6 DDE FP: DD(E)-Tn6 binding inhibition, primary FP screen. inhibition, % at 8.3 µM. actives 0.21% (n = 370,000). AID 720509. Fibrin DD(E) TRITC-Tn6 fluorescence polarization displacement. P02675;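 active = inhibition above a per-campaign cutoff: mean of compounds within control limits plus 3 SD, cut at about 15% in these data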
Tn7 DDE FP: DD(E)-Tn7 binding inhibition, primary FP screen | actives 0.13% (n = 370,000) | FP displacement of FITC-Tn7 peptide from fibrin DD(E); 0% = median of compound wells per plate | inhibition, % at 8.3 µM | P02675;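 active = inhibition above the mean of compounds falling within the control limits plus 3 SD of them, cut at about 14% in these data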
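Measure: % inhibition scaled between sample-field median and high-control FP; Test system: human fibrin DD(E); Quantity: 2 µM final DD(E) protein; Doses: one dose, 8.3 µM nominal; Schedule: compound with protein 10 min, then 3 h after probe, room temperature; Detection: fluorescence polarization; Medium: Tris buffer with calcium and detergent, pH 7.8.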
CAL PDZ FP-2: inhibitors of human CAL PDZ peptide binding | Q9HD26 | purified CAL PDZ, TMR-peptide fluorescence polarization, 1 h | inhibition, % at 20 µM | actives 0.02% (n = 330,000) | AID 504414;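 active = highest replicate inhibition of at least 40%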
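Control set: unlabelled peptide and DMSO controls / Material: purified CerCALP PDZ construct / Timing: 1 h incubation at room temperature before polarization reading / Doses: 20 µM, one dose / Detection: fluorescence polarization (mP)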
Arr AP2 CP1: blocks beta-arrestin peptide binding to human AP2 | inhibition, % at 10 µM | shares compounds with Arr AP2 block | AID 504908 | actives 2% (n = 1,300) | GST-AP2 beads, FITC arrestin peptide binding, flow cytometry; GST-fused beta2-adaptin appendage, R879A mutant;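 active = inhibition above a set limit, roughly 3 SD of non-fluorescent compound noise, cut at about 38% in these data; inactive = inhibition at or below that limit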;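 also: loss of bead fluorescence from 50 nM FITC arrestin peptide bound to appendage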
Target sequence (P63010 whole entry, looked up, the tested form may be a part, one chain of several): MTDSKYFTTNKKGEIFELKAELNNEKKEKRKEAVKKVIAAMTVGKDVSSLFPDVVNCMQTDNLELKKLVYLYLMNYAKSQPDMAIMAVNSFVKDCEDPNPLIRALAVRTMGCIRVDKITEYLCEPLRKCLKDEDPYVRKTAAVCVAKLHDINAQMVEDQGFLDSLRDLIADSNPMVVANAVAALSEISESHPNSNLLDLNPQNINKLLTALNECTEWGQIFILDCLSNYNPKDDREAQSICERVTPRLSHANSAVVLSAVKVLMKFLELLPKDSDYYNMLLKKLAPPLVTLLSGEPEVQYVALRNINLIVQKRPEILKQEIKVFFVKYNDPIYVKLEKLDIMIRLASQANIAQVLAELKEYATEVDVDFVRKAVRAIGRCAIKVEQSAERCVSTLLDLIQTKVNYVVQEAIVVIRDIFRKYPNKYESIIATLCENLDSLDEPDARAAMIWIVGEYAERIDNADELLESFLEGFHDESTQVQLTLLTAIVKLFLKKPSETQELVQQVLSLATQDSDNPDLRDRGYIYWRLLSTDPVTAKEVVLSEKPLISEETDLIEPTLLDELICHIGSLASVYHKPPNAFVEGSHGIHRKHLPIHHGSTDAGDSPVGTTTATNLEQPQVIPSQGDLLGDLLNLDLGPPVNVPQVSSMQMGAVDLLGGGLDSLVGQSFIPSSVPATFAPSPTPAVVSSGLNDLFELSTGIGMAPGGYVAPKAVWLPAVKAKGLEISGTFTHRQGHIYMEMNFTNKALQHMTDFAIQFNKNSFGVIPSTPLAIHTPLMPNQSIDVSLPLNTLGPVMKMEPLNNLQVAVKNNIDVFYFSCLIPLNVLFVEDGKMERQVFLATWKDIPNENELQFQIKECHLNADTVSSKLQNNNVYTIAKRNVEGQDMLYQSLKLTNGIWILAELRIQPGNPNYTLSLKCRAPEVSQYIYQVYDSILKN
GST-FITC bead: GST-GSH bead binding interference, counter-screen; inhibition, % at 10 µM; actives 2% (n = 1,300); GST-fluorescein binding to GSH beads, fluorescence; AID 588338; shares compounds with Arr AP2 block;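 active = inhibition above 50%, about 3 SD of the inhibition seen with non-fluorescent compounds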;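 also: fluorescein maleimide labelled GST captured on 4 micron glutathione beads; higher means more loss of bead fluorescence from quenching or blocked binding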
Of the large screens only hits and unclear results are named; the others gave an inactive call (follow-up assays come after a bar, where shown).

COC(=O)[C@]12C[C@H](CC(=O)NCc3cccs3)C(=O)N(Cc3cccc4ccccc34)C1=C[C@H](COCc1ccccc1)O[C@@H]2C	none (no result: Arr AP2 block, CAL PDZ FP-1, CAL PDZ FP-2)
COc1ccc(Oc2c(Cl)cnn(-c3cc(C)cc(C)c3)c2=O)cc1	none (no result: Arr AP2 block, CAL PDZ FP-1, CAL PDZ FP-2)
CN1C2=N[C@H](c3ccccc3Br)CC(=O)N2/C(=C\c2ccccc2)[C@@H]1c1ccccc1	none (no result: Arr AP2 block, CAL PDZ FP-1, CAL PDZ FP-2)
CCOC(=O)Cn1c(=O)oc2cc(S(=O)(=O)Nc3cc(OCC)ccc3OCC)ccc21	Arr AP2 block 56.9 | Arr AP2 CP1 inactive | GST-FITC bead inactive
CCOC(=O)n1cc(C(=O)c2ccccc2O)cn1	none
CCSc1nnc(-c2sc3nnc(-c4ccccc4)c(-c4ccccc4)c3c2N)o1	Arr AP2 block 72.6 | Arr AP2 CP1 inactive | GST-FITC bead inactive
CCOC(=O)C1CCCN(S(=O)(=O)c2cc3c(cc2Br)CCN3C(=O)CC)C1 (stereo not given)	none (no result: Arr AP2 block, CAL PDZ FP-1, CAL PDZ FP-2)
COc1ccc2nc(-c3ccccc3)cc(C(=O)OCC(=O)N3CC(C)OC(C)C3)c2c1 (stereo not given)	Arr AP2 block 54 | Arr AP2 CP1 inactive | GST-FITC bead inactive
Cc1cc(C)cc(C(=O)OCCCN(C)C2CN(Cc3cn(Cc4ccccc4F)nn3)S(=O)(=O)C2)c1 (stereo not given)	none (no result: Arr AP2 block, CAL PDZ FP-1, CAL PDZ FP-2)
CC(C)(C)NC(=O)COC(=O)c1ccccc1OCC(=O)Nc1ccc(Br)cc1	Arr AP2 block 103.3 | Arr AP2 CP1 inactive | GST-FITC bead inactive
Cc1cc(S(=O)(=O)N2CCCC2)ccc1OCC(=O)Nc1ccccc1	Arr AP2 block 64 | Arr AP2 CP1 inactive | GST-FITC bead inactive
CC1CC(C)CN(c2oc(-c3ccccc3Cl)nc2C#N)C1 (stereo not given)	Arr AP2 block 118 | Arr AP2 CP1 inactive | GST-FITC bead inactive
COc1ccccc1CN1CC(C(=O)NCc2ccc(C)c(F)c2)CCC1=O (stereo not given)	none | Arr AP2 CP1 inactive | GST-FITC bead inactive
O=C(CSc1nnc(-c2ccccn2)n1-c1ccccc1)c1ccc(F)cc1	none (no result: Arr AP2 block, CAL PDZ FP-1, CAL PDZ FP-2)
CCOc1ccc(-c2c(C(=O)N/N=C/c3cccs3)nnn2-c2nonc2N)cc1	Arr AP2 block 61 | Arr AP2 CP1 inactive | GST-FITC bead inactive
N#Cc1ccc(CSCC(=O)NN=C2CCCC2)cc1	none
O=C(Nc1cnccn1)Nc1ccccc1F	CAL PDZ FP-1 51.7 | Arr AP2 CP1 inactive | GST-FITC bead inactive
Cc1c(Cl)cccc1NC(=O)Nc1cnccn1	none | Arr AP2 CP1 inactive | GST-FITC bead inactive
O=C(CN1C(=O)COc2ccc(Cl)cc21)N1CCCCC1	Arr AP2 block 55 | Arr AP2 CP1 inactive | GST-FITC bead inactive
O=C(NCC1CCCO1)c1ccc(-c2ccccc2Cl)o1 (stereo not given)	Arr AP2 block 62 | Arr AP2 CP1 inactive | GST-FITC bead inactive
CCOC(=O)c1ccc2c(c1)sc(=NC(=O)c1ccco1)n2CCOC	none
COC(=O)C1CCCN(C(=O)C2CCN(S(=O)(=O)c3ccccc3[N+](=O)[O-])CC2)C1 (stereo not given)	none (no result: Arr AP2 block, CAL PDZ FP-1, CAL PDZ FP-2)
O=C(Nc1cccc(F)c1)c1cc(S(=O)(=O)N2CCOCC2)ccc1N1CCCC1	none (no result: CAL PDZ FP-1, Tn6 DDE FP, Tn7 DDE FP) | Arr AP2 CP1 inactive | GST-FITC bead inactive
COc1ccc(S(=O)(=O)N2CCCCCC2)cc1C(=O)NCCc1ccccc1	Arr AP2 block 61 | Arr AP2 CP1 inactive | GST-FITC bead inactive
COc1ccc(CC(=O)Nc2cc3oc4ccccc4c3cc2OC)cc1	none | Arr AP2 CP1 inactive | GST-FITC bead inactive
O=C1N/C(=C/c2cccn2-c2ccccc2)C(=O)N1Cc1ccc(F)cc1	none
COc1cc2c(cc1NC(=O)CSc1ccc(Cl)cc1)oc1ccccc12	none | Arr AP2 CP1 inactive | GST-FITC bead inactive
COC(=O)Cc1c(C)c2ccc(O)c(CN3CCCC(C)C3)c2oc1=O (stereo not given)	Arr AP2 block 105 | Arr AP2 CP1 inactive | GST-FITC bead inactive
O=C(/C=C/c1ccccc1[N+](=O)[O-])NCCCN1CCCC1=O	Arr AP2 block 57 | Arr AP2 CP1 inactive | GST-FITC bead inactive
Cc1nnc(SCC(=O)c2ccc([N+](=O)[O-])cc2)s1	none (no result: CAL PDZ FP-1)
Cc1ccc2nc(-c3ccc(NC(=O)CSc4nnc(-c5ccccc5)n4Cc4ccco4)cc3)sc2c1	none (no result: Arr AP2 block, CAL PDZ FP-1, CAL PDZ FP-2)
O=C1COc2cccnc2N1	none
NS(=O)(=O)c1ccc(CCNC(=O)Cc2ccc(S(=O)(=O)N3CCOCC3)s2)cc1	none
O=C(Cc1ccccc1[N+](=O)[O-])N1CCN(c2ccccc2F)CC1	Arr AP2 block 61 | Arr AP2 CP1 inactive | GST-FITC bead inactive
CCCCN1CN2Cc3ccc(C)cc3C2CS1(=O)=O (stereo not given)	none (no result: Arr AP2 block, CAL PDZ FP-1, CAL PDZ FP-2)
CCOc1ccc(-n2c(SCC(=O)Nc3ccc(S(=O)(=O)Nc4nccs4)cc3)nnc2-c2ccccc2)cc1	none (no result: Arr AP2 block, CAL PDZ FP-1, CAL PDZ FP-2)
Cc1cc(C)n(CC(=O)O)c(=O)c1[N+](=O)[O-]	Arr AP2 block 66.0 | Arr AP2 CP1 inactive | GST-FITC bead inactive
CCOC(=O)Cn1c(=O)oc2cc(S(=O)(=O)Nc3cc(Cl)ccc3OC)ccc21	none
Cc1ccc2nc(SCC(=O)Nc3ccc(C)c(Cl)c3)nc(=O)n2c1	none
O=C1C(NC(=O)C(F)(F)Br)CCCCN1Cc1cccc(C(F)(F)F)c1 (stereo not given)	none (no result: Arr AP2 block, CAL PDZ FP-1, CAL PDZ FP-2)
Cc1ccc(N/N=C(\C#N)C(N)=S)c(C)c1	Arr AP2 block 56.8 | Arr AP2 CP1 inactive | GST-FITC bead inactive
CCCn1cnc2c(SCc3ccccc3)nc(N)nc21	none
CCC1(C)NC(=O)N(CC(=O)c2cc(C)n(C3CC3)c2C)C1=O (stereo not given)	none
COc1ccc(NC(=O)c2cccc(N3C(=O)C4C5C=CC(C5)C4C3=O)c2)c(OC)c1 (stereo not given)	none
COC(=O)c1ccccc1NC(=O)C1CCN(C(=O)Cc2ccccc2)CC1	none (no result: CAL PDZ FP-1)
COc1cccc(NC(=O)c2ccccc2Br)c1	none (no result: CAL PDZ FP-1)
